Test results: publication PMC6392825 (ChemistryOpen, 2019)
Values after ≈ are worked out from the molar mass of the structure shown.

What was measured:
Caco‐2 [1] = experiment: Cytotoxicity, mitochondrial activity; assay type: cell-based; conditions: Homo sapiens, Caco-2, 72 h, read-out: IC50 MTT
How it was run: (§1)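 Seeded at 20000 cells/well in DMEM and grown 24 h at 37 °C, 10% CO2. Medium was then replaced with serum-free medium holding test compound (25 mM DMSO stock) at various concentrations for 72 h, in triplicate; doxorubicin was the positive control. MTT (5 mg/mL stock in PBS) added for 2 h, formazan dissolved in DMSO, A570. IC50 derived from % surviving cells, reported as mean ± SD combined with SRB data.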

HepG2 [2] = experiment: Cytotoxicity, mitochondrial activity; assay type: cell-based; conditions: Homo sapiens, HepG2, 72 h, read-out: IC50 MTT
How it was run: as §1

HT‐29 [3] = experiment: Cytotoxicity, mitochondrial activity; assay type: cell-based; conditions: Homo sapiens, HT-29, 72 h, read-out: IC50 MTT
How it was run: as §1

Caco‐2 [4] = experiment: Cell growth inhibition, protein content; assay type: cell-based; conditions: Homo sapiens, Caco-2, 72 h, read-out: IC50 SRB
How it was run: (§2)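 Cell lines from ATCC, grown in DMEM+glutamax with 1% NEAA, 1% P/S and 10% FBS at 37 °C, 10% CO2. Seeded at 20000 cells/well for 24 h, then exposed to test compound (25 mM DMSO stock) for three days. Fixed with cold TCA for 1 h at 4 °C, stained 30 min with 0.4% SRB in 1% acetic acid, dissolved in 10 mM Tris, A490. Triplicate; IC50 given as mean ± SD combined with MTT data (n ≥ 3).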

HepG2 [5] = experiment: Intracellular ROS assay; assay type: cell-based; conditions: for activity at 1 µM / activity at 10 µM: Homo sapiens, HepG2, read-out: Intracellular ROS, percentage compared to the untreated control cells (ROS/SRB)
How it was run: (§3)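 Cells seeded at 20000/well and grown 24 h at 37 °C, 10% CO2, then treated with test compound at 10 and 1 μM in serum-free medium. NAC and doxorubicin served as controls. After a PBS wash, cells were loaded with 20 μM DCFH-DA for 30 min, washed, and held 1 h in phenol red-free DMEM. Fluorescence read at ex 485/em 535 nm and normalized to SRB in the same well. Reported as % of untreated control, n ≥ 3, two-tailed t-test with unequal variances.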

HT‐29 [6] = experiment: Cell growth inhibition, protein content; assay type: cell-based; conditions: Homo sapiens, HT-29, 72 h, read-out: IC50 SRB
How it was run: as §2

Caco‐2 [7] = experiment: Intracellular ROS assay; assay type: cell-based; conditions: Homo sapiens, Caco-2, read-out: Intracellular ROS, percentage compared to the untreated control cells (ROS/SRB)
How it was run: as §3

[8] = Chemical antioxidant capacity, FRAP assay
EA.hy926 [9] = experiment: Cytotoxicity, mitochondrial activity; assay type: cell-based; conditions: Homo sapiens, EA.hy 926, 72 h, read-out: IC50 MTT
How it was run: as §1

EA.hy926 [10] = experiment: Cell growth inhibition, protein content; assay type: cell-based; conditions: Homo sapiens, EA.hy 926, 72 h, read-out: IC50 SRB
How it was run: as §2

[11] = Water solubility, shake flask method, 0.1 M phosphate buffer pH 6.8; assay type: physicochemical; conditions: 37 °C, pH 6.8, aqueous buffer, thermodynamic from solid
HT‐29 [12] = experiment: Intracellular ROS assay; assay type: cell-based; conditions: Homo sapiens, HT-29, read-out: Intracellular ROS, percentage compared to the untreated control cells (ROS/SRB)
How it was run: as §3

HepG2 [13] = experiment: Cell growth inhibition, protein content; assay type: cell-based; conditions: Homo sapiens, HepG2, 72 h, read-out: IC50 SRB
How it was run: as §2

EA.hy926 [14] = experiment: Intracellular ROS assay; assay type: cell-based; conditions: Homo sapiens, EA.hy 926, read-out: Intracellular ROS, percentage compared to the untreated control cells (ROS/SRB)
How it was run: as §3

Row | SMILES | IC50 (Caco‐2 [1]) [µM] | IC50 (HepG2 [2]) [µM] | IC50 (HT‐29 [3]) [µM] | IC50 (Caco‐2 [4]) [µM] | activity at 1 µM (HepG2 [5]) [%] | activity at 10 µM (HepG2 [5]) [%] | IC50 (HT‐29 [6]) [µM] | activity at 1 µM (Caco‐2 [7]) [%] | activity at 10 µM (Caco‐2 [7]) [%] | FRAP (Trolox equivalent per μM) [8] [Trolox equivalent per μM] | FRAP (curcumin equivalent per μM) [8] | IC50 (EA.hy926 [9]) [µM] | IC50 (EA.hy926 [10]) [µM] | solubility at 90 min [11] [µM] | solubility at 24 h [11] [µM] | activity at 1 µM (HT‐29 [12]) [%] | activity at 10 µM (HT‐29 [12]) [%] | IC50 (HepG2 [13]) [µM] | activity at 1 µM (EA.hy926 [14]) [%] | activity at 10 µM (EA.hy926 [14]) [%] | other results
1 | O=C(/C=C(O)/C=C/c1ccc2ccccc2n1)/C=C/c1c[nH]c2ccccc12 [3 k, (1E,4Z,6E)‐5‐Hydroxy‐1‐(1H‐indol‐3‐yl)‐7‐(quinolin‐2‐yl)hepta‐1,4,6‐trien‐3‐one] | 44.7 ± 2.1 | 56.2 ± 1.6 | 42 ± 2 | 47.5 ± 0.2 | 156 ± 13 | 197 ± 24.6 | 43.8 ± 0.9 | 162 ± 21.7 | 168 ± 28.1 | 0.20 | 0.19 curcumin equivalent per μM | 38.3 ± 1.7 | 53.2 ± 1.3 | 8.1 ± 0.1 (≈ 2.97 µg/mL) | 9.6 ± 0.8 (≈ 3.52 µg/mL) | 112 ± 10.8 | 116 ± 7.1 | 54.1 ± 1 | 120 ± 9.2 | 126 ± 5.6 | 
2 | O=C(/C=C(O)/C=C/c1cccnc1)/C=C/c1c[nH]c2ccccc12 [3 h, (1E,4Z,6E)‐5‐Hydroxy‐1‐(1H‐indol‐3‐yl)‐7‐(pyridin‐3‐yl)hepta‐1,4,6‐trien‐3‐one] | 6.7 ± 0.4 | 5 ± 0.3 | 6.4 ± 0.8 | 10.3 ± 0.1 | 115 ± 4.5 | 112 ± 4.9 | 34.6 ± 0.8 | 111 ± 3.2 | 128 ± 8.2 | 0.13 | 0.12 curcumin equivalent per μM | 6.2 ± 0.3 | 2.9 ± 0.1 | 5.3 ± 0.1 (≈ 1.68 µg/mL) | 5.4 ± 0.1 (≈ 1.71 µg/mL) | 82.3 ± 1.5 | 95.6 ± 4.2 | 10.2 ± 0.4 | 97.9 ± 9.8 | 107 ± 5.3 | change of intracellular ROS in words (HepG2 [5]; HepG2, vs untreated control, 10 and 1 μM): significantly increased ROS production
3 | O=C(/C=C(O)/C=C/c1cccs1)/C=C/c1c[nH]c2ccccc12 [3 m, (1E,4Z,6E)‐5‐Hydroxy‐1‐(1H‐indol‐3‐yl)‐7‐(thiophen‐2‐yl)hepta‐1,4,6‐trien‐3‐one] | 0.5 ± 0.3 | 4.7 ± 0.2 | 6.9 | 5.7 ± 0.2 | 318 ± 13.2 | 424 ± 28.4 | 4.8 ± 0.3 | 238 ± 5.5 | 295 ± 11.1 | 0.10 | 0.09 curcumin equivalent per μM | 4.4 ± 0.4 | 8.6 ± 0.5 | 1.27 (≈ 0.408 µg/mL) | 1.25 (≈ 0.402 µg/mL) | 247 ± 15.5 | 337 ± 22 | 10.8 ± 1.6 | 344 ± 7.1 | 322 ± 9.6 | 
4 | O=C(/C=C(O)/C=C/c1ccc[nH]1)/C=C/c1c[nH]c2ccccc12 [3 l, (1E,4Z,6E)‐5‐Hydroxy‐1‐(1H‐indol‐3‐yl)‐7‐(1H‐pyrrol‐2‐yl)hepta‐1,4,6‐trien‐3‐one] | 6.5 ± 0.2 | 16.5 ± 0.4 | 10.5 ± 0.1 | 10.1 ± 0.5 | 600 ± 61.8 | 998 ± 60.2 | 10 ± 0.1 | 410 ± 31.9 | 767.2 ± 4.1 | 0.29 | 0.27 curcumin equivalent per μM | 3.3 ± 0.1 | 4.2 ± 0.3 | 12.2 ± 0.3 (≈ 3.71 µg/mL) | 12 ± 0.7 (≈ 3.65 µg/mL) | 152 ± 8.8 | 558 ± 96.3 | 9.8 ± 0.3 | 438 ± 46.1 | 826 ± 22.7 | 
5 | COc1cc(/C=C/C(=O)/C=C(O)/C=C/c2ccccn2)ccc1O [3 b, (1E,4Z,6E)‐5‐Hydroxy‐1‐(4‐hydroxy‐3‐methoxyphenyl)‐7‐(pyridin‐2‐yl)hepta‐1,4,6‐triene‐3‐one] | 22.3 ± 0.9 | 24.6 ± 4.8 | 34.3 ± 2.7 | 25.8 ± 1.1 | 108 ± 6.7 | 91.9 ± 9.2 | 34.8 ± 1.2 | 92.7 ± 5.4 | 99.7 ± 6.2 | 0.41 | 0.40 curcumin equivalent per μM | 1.1 ± 0.1 | 3.1 | 9.9 ± 0.4 (≈ 3.2 µg/mL) | 11.6 ± 0.6 (≈ 3.75 µg/mL) | 80.8 ± 2.5 | 93.6 ± 3.1 | 20.6 ± 1.4 | 100 ± 7 | 127 ± 4.9 | 
6 | COc1cc(/C=C/C(=O)/C=C(O)/C=C/c2c[nH]c3ccccc23)ccc1O [3 g, (1E,4Z,6E)‐5‐Hydroxy‐1‐(4‐hydroxy‐3‐methoxyphenyl)‐7‐(1H‐indol‐3‐yl)hepta‐1,4,6‐trien‐3‐one] | 5.8 ± 0.3 | 19.5 ± 0.6 | 12.9 ± 0.9 | 37.9 ± 1.8 | 111 ± 14.5 | 104 ± 12 | 40.5 ± 4.3 | 102 ± 11.3 | 111 ± 3.1 | 0.44 | 0.42 curcumin equivalent per μM | 19 ± 0.4 | 45.1 ± 2.6 | 7.6 ± 0.9 (≈ 2.75 µg/mL) | 13.2 ± 0.3 (≈ 4.77 µg/mL) | 85.7 ± 1.3 | 90.4 ± 5.1 | 13.5 ± 1.1 | 129 ± 9.2 | 92.7 ± 6.1 | 
